Each structure is given as a SMILES string.

Usually IC50 stands for the point on the concentration scale where inhibition reaches its midpoint.

The target in the first assay is T1, Tyrosinase (Agaricus bisporus, UniProt O42713).
T1 sequence (O42713 whole entry): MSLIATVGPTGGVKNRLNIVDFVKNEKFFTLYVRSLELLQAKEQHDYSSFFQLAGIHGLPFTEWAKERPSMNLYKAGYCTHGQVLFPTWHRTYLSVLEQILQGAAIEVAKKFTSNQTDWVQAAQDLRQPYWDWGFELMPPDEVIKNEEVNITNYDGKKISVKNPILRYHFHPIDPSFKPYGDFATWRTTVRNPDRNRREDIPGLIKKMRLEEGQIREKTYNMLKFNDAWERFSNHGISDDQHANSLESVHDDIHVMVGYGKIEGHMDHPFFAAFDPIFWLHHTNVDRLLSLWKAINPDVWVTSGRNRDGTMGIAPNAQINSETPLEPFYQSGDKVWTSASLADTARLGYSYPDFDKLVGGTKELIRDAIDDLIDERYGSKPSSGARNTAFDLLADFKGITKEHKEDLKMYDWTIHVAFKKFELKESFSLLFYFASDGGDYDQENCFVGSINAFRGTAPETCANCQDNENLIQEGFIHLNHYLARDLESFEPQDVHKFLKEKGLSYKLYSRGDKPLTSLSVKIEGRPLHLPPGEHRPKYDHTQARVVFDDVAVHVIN
The assay is described as follows: Inhibition of mushroom tyrosinase by kinetic based assay. Conditions: read-out: Ki(app). The method, boiled down: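 Time-dependent assay with L-tyrosine substrate in 0.25 M phosphate buffer (pH 6.8) at 30 °C. Activity was monitored continuously for 15 min, giving 20 points at 30 s intervals, at several inhibitor concentrations and fixed substrate. kobs came from the slow-binding equation or from ln(residual activity) versus preincubation time. k3, k4 and Kiapp came from kobs versus [I] by the Morrison–Walsh method, using nonlinear regression.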
On to `CC(C)=CCc1cc(CCCc2ccc(O)cc2O)ccc1O` [BROUSSONIN C], for which the Ki came out at 0.0485 µM.

`CC(C)=CCc1c(CCCc2ccc(O)cc2O)cc(O)c(O)c1CC=C(C)C` [KAZINOL F]: the Ki was determined as 0.181 µM.

Turning to `C=CC(C)(C)c1cc(CCCc2cc(O)c(O)c(CC3OC3(C)C)c2CC=C(C)C)c(O)cc1O` (stereo not drawn) [KAZINOL S], the Ki is 0.87 µM.

For a further assay, the target named is T1, Tyrosinase. The assay is described as follows: Inhibition of monophenolase activity of mushroom tyrosinase using as L-tyrosine substrate.
Conditions: not given
The method, boiled down:
(§1)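 Mushroom tyrosinase (144 units) was added to 0.25 M phosphate buffer (pH 6.8) with substrate: L-tyrosine for monophenolase or L-DOPA for diphenolase. Substrate was added as 200 µL of a 2.7 mM L-tyrosine or 5.4 mM L-DOPA stock. Samples were 10 mM EtOH stocks. Dopachrome formation was read at 475 nm at 30 °C. Runs were triplicate, and IC50 came from a logistic curve fit.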
`CC(C)=CCc1cc(CCCc2ccc(O)cc2O)ccc1O` [BROUSSONIN C] had an IC50 of 0.43 µM.

Regarding `C=CC(C)(C)c1cc(CCCc2cc(O)c(O)c(CC=C(C)C)c2CC=C(C)C)c(O)cc1O` [KAZINOL C], the IC50 is 15.5 µM.

For the compound `C=CC(C)(C)c1cc(CCCc2cc(O)c3c(c2CC=C(C)C)CCC(C)(C)O3)c(O)cc1O` [KAZINOL D], the IC50 worked out at 165 µM.

The compound `CC(C)=CCc1c(CCCc2ccc(O)cc2O)cc(O)c(O)c1CC=C(C)C` [KAZINOL F] gave an IC50 of 0.96 µM.

As for `C=CC(C)(C)c1cc(CCCc2cc(O)c(O)c(CC3OC3(C)C)c2CC=C(C)C)c(O)cc1O` (stereo not drawn) [KAZINOL S], half-maximal inhibition (IC50) required 17.9 µM.

`C=CC(C)(C)c1cc(CCCc2cc(O)c3c(c2CC=C(C)C)CC(C(C)(C)O)O3)c(O)cc1O` (stereo not drawn) [KAZINOL T] registered an IC50 of 103 µM.

Another assay concerns the target T1, Tyrosinase. Briefly: Inhibition of monophenolase activity of mushroom tyrosinase using as L-tyrosine substrate by Lineweaver-Burke plot based kinetic assay.
Conditions: not given
With `CC(C)=CCc1cc(CCCc2ccc(O)cc2O)ccc1O` [BROUSSONIN C], the Ki was determined as 0.23 µM.

For `C=CC(C)(C)c1cc(CCCc2cc(O)c(O)c(CC=C(C)C)c2CC=C(C)C)c(O)cc1O` [KAZINOL C], the Ki amounted to 10.8 µM.

`CC(C)=CCc1c(CCCc2ccc(O)cc2O)cc(O)c(O)c1CC=C(C)C` [KAZINOL F] registered a Ki of 0.41 µM.

Take `C=CC(C)(C)c1cc(CCCc2cc(O)c(O)c(CC3OC3(C)C)c2CC=C(C)C)c(O)cc1O` (stereo not drawn) [KAZINOL S]: the Ki turned out to be 9.12 µM.

A further assay has as its target T1, Tyrosinase. The assay is described as follows: Inhibition of diphenolase activity of mushroom tyrosinase using as L-DOPA substrate.
Conditions: not given
The procedure, abridged:
as §1
In turn, `CC(C)=CCc1cc(CCCc2ccc(O)cc2O)ccc1O` [BROUSSONIN C] showed an IC50 of 0.57 µM. That is a sub-micromolar value.

Compound `C=CC(C)(C)c1cc(CCCc2cc(O)c(O)c(CC=C(C)C)c2CC=C(C)C)c(O)cc1O` [KAZINOL C] came in with an IC50 of 22.8 µM.

In the case of `C=CC(C)(C)c1cc(CCCc2cc(O)c3c(c2CC=C(C)C)CCC(C)(C)O3)c(O)cc1O` [KAZINOL D], the IC50 was more than 200 µM.

With `CC(C)=CCc1c(CCCc2ccc(O)cc2O)cc(O)c(O)c1CC=C(C)C` [KAZINOL F], the half-inhibitory concentration (IC50) came out at 1.7 µM.

As for `C=CC(C)(C)c1cc(CCCc2cc(O)c(O)c(CC3OC3(C)C)c2CC=C(C)C)c(O)cc1O` (stereo not drawn) [KAZINOL S], the IC50 amounted to 26.9 µM.

`C=CC(C)(C)c1cc(CCCc2cc(O)c3c(c2CC=C(C)C)CC(C(C)(C)O)O3)c(O)cc1O` (stereo not drawn) [KAZINOL T] came in with a concentration for half-maximal inhibition (IC50) of more than 200 µM.

For the next assay, the target named is T1, Tyrosinase. Briefly: Inhibition of diphenolase activity of mushroom tyrosinase using as L-DOPA substrate by Lineweaver-Burke plot based kinetic assay.
Conditions: not given
The procedure, abridged:
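Diphenolase kinetics used 0.25 M phosphate buffer (pH 6.8) at 30 °C, reading dopachrome at 475 nm. L-DOPA concentration was varied at several fixed inhibitor concentrations. Reciprocal velocity was plotted against 1/[L-DOPA] (Lineweaver–Burk), and inhibition type and Ki were read from the line pattern.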
For `CC(C)=CCc1cc(CCCc2ccc(O)cc2O)ccc1O` [BROUSSONIN C], the Ki worked out at 0.29 µM.

In turn, `C=CC(C)(C)c1cc(CCCc2cc(O)c(O)c(CC=C(C)C)c2CC=C(C)C)c(O)cc1O` [KAZINOL C] came in with a Ki of 11.2 µM.

Take `CC(C)=CCc1c(CCCc2ccc(O)cc2O)cc(O)c(O)c1CC=C(C)C` [KAZINOL F]: the Ki stood at 0.77 µM.

`C=CC(C)(C)c1cc(CCCc2cc(O)c(O)c(CC3OC3(C)C)c2CC=C(C)C)c(O)cc1O` (stereo not drawn) [KAZINOL S] showed a Ki of 15.6 µM.

The values are drawn from ChEMBL document CHEMBL1139318, “Tyrosinase inhibitory effects of 1,3-diphenylpropanes from Broussonetia kazinoki” (Bioorg Med Chem, 2009).
